# ChEMBL document CHEMBL1143847, “Competitive inhibitors of the CphA metallo-beta-lactamase from Aeromonas hydrophila” (Antimicrob Agents Chemother, 2007)
# B1: Beta-lactamase (Aeromonas hydrophila), Q44079 (protein)
# chain: MMKGWMKCGLAGAVVLMASFWGGSVRAAGMSLTQVSGPVYVVEDNYYVQENSMVYFGAKGVTVVGATWTPDTARELHKLIKRVSRQPVLEVINTNYHTDRAGGNAYWKSIGAKVVSTRQTRDLMKSDWAEIVAFTRKGLPEYPDLPLVLPNVVHEGDFTLQEGKLRAFYAGPAHTPDGIFVYFPDQQVLYGNCILKEKLGNLSFADVKAYPRTLERLKAMKLPIKTVVGGHDSPLHGPELIDHYEALIKAAPQS
# Tests used:
# [1] = substrate: C[C@@H](O)[C@H]1C(=O)N2C(C(=O)O)=C(SCCNC=N)C[C@H]12; assay: Activity of Aeromonas hydrophila beta lactamase CphA at pH 7.0
# Summary of the method: (§1)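 Wild-type CphA kinetics with imipenem as substrate, measured in a mixed buffer adjusted to the stated pH with HCl or NaOH. The buffer held 40 mM sodium acetate, 20 mM each of cacodylate, MOPS, TAPS, CHES and CAPS, and 20 μg/ml BSA. Runs were at 30°C in thermostatted cells. Km and kcat came from initial rates. At pH 10 only kcat/Km was taken, because imipenem hydrolyses spontaneously.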
# [2] = substrate: C[C@@H](O)[C@H]1C(=O)N2C(C(=O)O)=C(SCCNC=N)C[C@H]12; assay: Activity of Aeromonas hydrophila beta lactamase CphA at pH 8.0; summary of the method: as §1
# [3] = substrate: C[C@@H](O)[C@H]1C(=O)N2C(C(=O)O)=C(SCCNC=N)C[C@H]12; assay: Activity of Aeromonas hydrophila beta lactamase CphA at pH 9.0; summary of the method: as §1
protein,measurement,setting,value
B1,Km,[1],120 µM
same,kcat,[1],210 s⁻¹
same,Km,[2],83 µM
same,kcat,[2],140 s⁻¹
same,Km,[3],63 µM
same,kcat,[3],49 s⁻¹
